Screening data (PubChem BioAssay)
A selection: hits, their analogues and other compounds. The true share with any hit is near 1.2%.
CRFR2-BP ag: CRF-BP/CRF-R2 complex agonism | hit rate 0.46% among 350,000 | activation, % at 13.2 µM | HEK293 CRF-R2/CRF-BP, calcium dye fluorescence (FLIPR); percent of saturating CRF peptide response | AID 588473;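 active means activation of at least 50%, plus an integration ratio under a set limit after plate pattern correction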;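 further: plate controls were neutral control wells without compound for no effect and CRF at EC100 for full effect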
DDE Tn7 FP inh: DD(E)-Tn7 binding inhibition, primary FP screen | hit rate 0.13% among 370,000 | FP displacement of FITC-Tn7 peptide from fibrin DD(E); 0% = median of compound wells per plate | inhibition, % at 8.3 µM | AID 720508 | P02675;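 active means inhibition above the mean of compounds falling within the control limits plus 3 SD of them, cut at about 14% in these data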;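 further: 0% = plate median of compound wells and 100% = 10 µM Aha-Tn7 peptide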
Target sequence (P02675 whole entry, looked up): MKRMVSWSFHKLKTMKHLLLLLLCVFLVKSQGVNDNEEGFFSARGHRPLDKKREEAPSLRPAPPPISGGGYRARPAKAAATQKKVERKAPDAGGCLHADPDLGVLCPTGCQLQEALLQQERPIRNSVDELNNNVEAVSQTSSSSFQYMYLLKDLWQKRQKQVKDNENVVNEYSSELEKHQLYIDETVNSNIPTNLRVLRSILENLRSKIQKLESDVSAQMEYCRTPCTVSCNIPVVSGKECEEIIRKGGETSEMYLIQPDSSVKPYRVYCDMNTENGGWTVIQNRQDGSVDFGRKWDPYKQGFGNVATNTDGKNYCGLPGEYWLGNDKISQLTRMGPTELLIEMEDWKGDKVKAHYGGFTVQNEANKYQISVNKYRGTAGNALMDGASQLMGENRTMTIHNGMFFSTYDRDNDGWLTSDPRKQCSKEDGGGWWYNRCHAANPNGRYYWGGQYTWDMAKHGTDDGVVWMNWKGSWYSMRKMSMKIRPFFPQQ
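Assay system: Human clot-derived fibrin DD(E) complex | Buffer or medium: Tris/NaCl/CaCl2 buffer, pH 7.8 | Repeats: One replicate per compound | Benchmarks: Aha-Tn7 high control | Measure: % inhibition scaled between sample-field median and high-control FP | Schedule: 10 min plus 3 h, room temperature | Signal: Fluorescence polarization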
CRFBP-R2 block: blocks CRF-induced signaling of the CRF-BP/CRF-R2 complex | hit rate 0.59% among 350,000 | inhibition, % at 11.8 µM | HEK293 CRF-R2/CRF-BP, CRF-induced calcium fluorescence;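 active means inhibition of the ligand-induced calcium signal above about 50% at the single tested concentration, limit read from the data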
DDE Tn6 FP inh: inhibitors of Tn6 peptide binding to human fibrin DD(E); AID 720509; Fibrin DD(E) TRITC-Tn6 fluorescence polarization displacement; P02675; inhibition, % at 8.3 µM; hit rate 0.21% among 370,000;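 active means inhibition above a per-campaign cutoff: mean of compounds within control limits plus 3 SD, cut at about 15% in these data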;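 further: 0% = median of all compound wells on the plate and 100% = blocking peptide control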
* marks the source's active call; other numbers are inactive results; / = no result given.

SMILES	CRFR2-BP ag	DDE Tn7 FP inh	CRFBP-R2 block	DDE Tn6 FP inh
COc1ccccc1-c1ccc2c(c1)C(C)(Cc1ccc(Cl)cc1)C(=O)N2 (stereo not drawn)	/	-1.6	/	4.5
Cc1c(N/N=C(\C#N)C(=O)c2ccccc2)c(=O)n(-c2ccccc2)n1C	12.6	3.5	6.0	2.3
COc1ccc(OC)c(NC(=O)c2[nH]c(C)c(C(C)=O)c2C)c1	-3.3	0.5	76.8*	5.8
COC(=O)c1cc(OC)c(OC)cc1NC(=O)c1c(-c2ccccc2)noc1C	-1.3	/	67.6*	/
COC(=O)c1ccccc1-c1ccc(/C=N/NC(=O)c2cc3ccccc3o2)o1	0.1	-1.0	7.7	-2.3
O=C(c1cccc(S(=O)(=O)N2CCOCC2)c1)N(Cc1ccc(F)cc1)Cc1ccco1	-1.0	4.8	55.2*	-2.2
O=Cc1ccc(-c2cccs2)s1	9.1	-5.8	-2.1	-1.7
O=C(NNC(=O)c1cccc(S(=O)(=O)N2CCCCC2)c1)c1ccccc1	-0.2	4.7	103.3*	-1.1
COc1c(C(=O)Nc2ccccc2N2CCOCC2)cc2ccccc2c1Br	0.2	-2.5	-7.8	-3.2
COc1ccc([C@H]2OC(=O)C[C@H]2C(=O)N2CCN(c3ccccc3C(F)(F)F)CC2)cc1OC	/	1.4	/	7.0
COc1cc(CCC(=O)NC2(C)CCS(=O)(=O)C2)cc(OC)c1OC (stereo not drawn)	-1.6	3.7	53.1*	-2.5
CCC/C(=N\NC(=O)C1CC1)c1ccc(Br)cc1	-3.4	1.2	-2.9	4.3
O=C(/C=C/c1cn(CC(O)CN2CCCCC2)c2ccccc12)c1cccs1 (stereo not drawn)	63.2*	-1.7	-80.2	-0.8
COc1ccc(OC2C(=O)N(Cc3ccc(F)cc3)C2c2cc(OC)c(OC)c(OC)c2)cc1 (stereo not drawn)	-1.1	5.5	122.7*	1.9
COCCN1C(=O)/C(=C/c2ccc(N3CCCC3)cc2)SC1=S	265.1*	-3.1	-212.1	-0.6
CCC1OC2(C)OC(=N)C1(C#N)C(C#N)(C#N)C2c1ccccc1 (stereo not drawn)	28.1	1.5	-20.3	1.4
C[C@@H]1COc2cc(N3CCCCC3)ccc2S(=O)(=O)N1	/	1.7	/	-0.3
COc1ccc(OC)c(CN2C(=O)CSCCC2(C)c2nnnn2C2CCCC2)c1 (stereo not drawn)	/	-2.8	/	-1.5
COc1ccc(NC(=O)CC(=O)Nc2ccc(OC)cc2OC)c(OC)c1	0.6	3.1	5.7	0.0
CN(C)S(=O)(=O)c1cccc(C(=O)N(Cc2ccc(F)cc2)Cc2ccco2)c1	-1.6	-6.3	12.4	-4.6
CC(C)CC(NC(=O)/C(=C/c1ccco1)NC(=O)c1ccc(Br)o1)C(=O)O (stereo not drawn)	2.6	-7.7	58.4*	4.2
S=C1SCN(Cc2cccnc2)CN1Cc1cccnc1	101.2*	-4.2	-107.1	-1.5
Nc1ncnc2c1ncn2[C@@H]1O[C@H](C(=O)N[C@@H](CCc2ccccc2)C(=O)N2CCN(CC(=O)N3CCCC3)CC2)[C@@H](O)[C@H]1O	/	-3.8	/	8.4
N#Cc1cc(F)cc(OC[C@@H](O)CN2CCC(C(O)(c3ccccc3)c3ccccc3)CC2)c1	/	0.0	/	2.2
CN(C)c1ccc(/C=C(/C(=O)c2ccc(Cl)cc2Cl)n2cncn2)cc1	70.8*	-8.5	-122.2	-0.9
SMILES	CRFR2-BP ag	DDE Tn7 FP inh	CRFBP-R2 block	DDE Tn6 FP inh
Cc1n[nH]c(C)c1N1C(=O)c2cccc3c(N4CCCCCC4)ccc(c23)C1=O	399.5*	7.4	-375.4	14.2
COc1ccc(C2C(C(=O)c3cccs3)=C(O)C(=O)N2c2cccc(C)n2)cc1 (stereo not drawn)	-0.1	-4.6	5.1	-3.3
COc1ccc(C(=O)N(c2ccccc2)C2C=CS(=O)(=O)C2)cc1 (stereo not drawn)	-0.5	7.1	52.1*	4.7
CC(=O)Nc1sc(/C(C#N)=C/c2ccc(Cl)c(Cl)c2)nc1-c1ccc(C)cc1	280.7*	8.4	-319.6	-7.1
C=CCN1C(=O)c2cccc3c(N4CCCCC4)ccc(c23)C1=O	255.5*	-4.9	-344.1	-5.8
C=CCN1C(c2cccc(C(F)(F)F)c2)=CS/C1=C(/C#N)c1nnc(N2CCOCC2)n1-c1ccccc1	108.0*	-5.9	-2.4	-7.0
O=C1CC(c2ccccc2)CN1S(=O)(=O)c1ccccc1 (stereo not drawn)	-2.4	3.5	65.2*	-1.5
CCOC(=O)c1sc(NC(=O)c2cc(-c3ccccc3)nc3ccccc23)c(C#N)c1C	53.1*	3.6	34.8	-2.7
